ChEMBL document CHEMBL1139130, “New C-5 substituted pyrrolotriazine dual inhibitors of EGFR and HER2 protein tyrosine kinases” (Bioorg Med Chem Lett, 2007)
pIC50: −log10 of the molar value. Each block holds one compound with its values, some of them ahead of it.

Tests used:
NCI-N87 [1] = test: Antiproliferative activity against human N87 cells; assay type: functional, cell-based
[2] = target: T1, Receptor tyrosine-protein kinase erbB-2 (Homo sapiens, UniProt P04626); test: Inhibition of human recombinant cytoplasmic HER2 kinase expressed in Sf9 cells
T1 sequence (P04626 whole entry): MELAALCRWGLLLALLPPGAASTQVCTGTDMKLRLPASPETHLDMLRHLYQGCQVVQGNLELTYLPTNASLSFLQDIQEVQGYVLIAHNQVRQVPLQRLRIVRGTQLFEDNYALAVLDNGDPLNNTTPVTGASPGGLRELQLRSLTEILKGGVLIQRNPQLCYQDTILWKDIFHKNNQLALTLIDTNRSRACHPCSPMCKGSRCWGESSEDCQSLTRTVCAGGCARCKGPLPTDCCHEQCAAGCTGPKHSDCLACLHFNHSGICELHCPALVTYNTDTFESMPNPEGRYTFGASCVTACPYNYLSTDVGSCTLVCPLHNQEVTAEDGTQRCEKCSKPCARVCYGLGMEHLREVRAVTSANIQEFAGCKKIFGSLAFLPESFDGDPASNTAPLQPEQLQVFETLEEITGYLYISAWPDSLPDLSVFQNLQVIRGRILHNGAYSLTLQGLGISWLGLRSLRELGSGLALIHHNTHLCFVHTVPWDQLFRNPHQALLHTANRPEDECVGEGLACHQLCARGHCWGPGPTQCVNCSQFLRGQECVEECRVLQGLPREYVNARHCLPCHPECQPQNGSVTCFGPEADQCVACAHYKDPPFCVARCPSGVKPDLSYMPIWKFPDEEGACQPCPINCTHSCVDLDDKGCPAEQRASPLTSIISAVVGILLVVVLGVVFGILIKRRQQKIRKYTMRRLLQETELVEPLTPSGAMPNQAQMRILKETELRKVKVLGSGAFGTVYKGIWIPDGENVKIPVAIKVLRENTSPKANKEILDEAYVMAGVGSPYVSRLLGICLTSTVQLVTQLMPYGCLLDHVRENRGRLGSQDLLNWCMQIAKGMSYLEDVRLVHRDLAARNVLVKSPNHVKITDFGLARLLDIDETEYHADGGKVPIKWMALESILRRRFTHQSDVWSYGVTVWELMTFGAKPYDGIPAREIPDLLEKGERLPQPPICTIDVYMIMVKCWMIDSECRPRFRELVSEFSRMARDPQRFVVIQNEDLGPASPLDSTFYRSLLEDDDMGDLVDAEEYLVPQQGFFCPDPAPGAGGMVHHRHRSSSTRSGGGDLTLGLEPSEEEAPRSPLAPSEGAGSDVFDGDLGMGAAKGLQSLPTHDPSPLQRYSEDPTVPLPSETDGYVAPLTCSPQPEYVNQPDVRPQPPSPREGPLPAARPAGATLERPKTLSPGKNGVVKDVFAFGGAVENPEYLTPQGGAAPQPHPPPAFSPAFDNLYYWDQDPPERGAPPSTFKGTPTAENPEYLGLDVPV

[3] = target: Epidermal growth factor receptor (Homo sapiens, UniProt P00533)
Sequence of Epidermal growth factor receptor (P00533 whole entry): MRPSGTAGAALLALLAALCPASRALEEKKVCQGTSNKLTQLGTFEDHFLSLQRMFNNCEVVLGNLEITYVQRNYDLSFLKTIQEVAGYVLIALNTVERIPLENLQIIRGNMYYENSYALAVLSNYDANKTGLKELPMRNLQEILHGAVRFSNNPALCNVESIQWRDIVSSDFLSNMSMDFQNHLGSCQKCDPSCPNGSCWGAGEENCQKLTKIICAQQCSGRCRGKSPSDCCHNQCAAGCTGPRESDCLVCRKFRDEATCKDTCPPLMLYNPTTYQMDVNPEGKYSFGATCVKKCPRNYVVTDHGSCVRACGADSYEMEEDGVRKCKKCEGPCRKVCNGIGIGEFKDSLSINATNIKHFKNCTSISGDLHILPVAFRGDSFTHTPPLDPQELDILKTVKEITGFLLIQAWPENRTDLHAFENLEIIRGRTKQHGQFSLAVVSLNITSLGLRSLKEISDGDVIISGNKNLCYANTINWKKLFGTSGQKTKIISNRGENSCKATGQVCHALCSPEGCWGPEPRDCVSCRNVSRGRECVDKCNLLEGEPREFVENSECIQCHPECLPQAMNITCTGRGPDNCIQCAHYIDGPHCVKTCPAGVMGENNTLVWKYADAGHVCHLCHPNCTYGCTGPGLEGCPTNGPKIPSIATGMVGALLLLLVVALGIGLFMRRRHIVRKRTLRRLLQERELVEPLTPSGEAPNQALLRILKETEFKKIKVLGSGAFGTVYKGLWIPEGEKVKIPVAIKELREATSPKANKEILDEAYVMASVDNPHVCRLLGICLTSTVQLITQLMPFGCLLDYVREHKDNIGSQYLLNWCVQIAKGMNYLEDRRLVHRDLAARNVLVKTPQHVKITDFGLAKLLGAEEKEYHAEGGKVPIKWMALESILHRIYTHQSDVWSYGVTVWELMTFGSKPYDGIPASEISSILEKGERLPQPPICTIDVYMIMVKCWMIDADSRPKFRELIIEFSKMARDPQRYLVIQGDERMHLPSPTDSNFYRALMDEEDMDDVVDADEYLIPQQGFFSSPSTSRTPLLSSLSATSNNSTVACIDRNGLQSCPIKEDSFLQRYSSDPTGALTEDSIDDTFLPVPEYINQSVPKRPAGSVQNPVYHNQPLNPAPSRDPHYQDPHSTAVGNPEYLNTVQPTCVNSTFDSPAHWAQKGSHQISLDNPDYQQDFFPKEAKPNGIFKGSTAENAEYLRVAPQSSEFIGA

HT-29 = test: Antiproliferative activity against human HT29 cells
Liver = test: Metabolic stability in mouse liver microsomes assessed as rate of metabolism per mg protein at 3 uM after 10 mins; assay type: ADME, Microsome
Summary of the method: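 Test compound at 3 µM incubated 10 min with mouse liver microsomes plus NADPH. Rate of metabolism expressed as nmol min⁻¹ mg protein⁻¹.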

A2780 = test: Antiproliferative activity against human A2780 cells; assay type: functional, cell-based
Mus musculus [4] = test: Toxicity in mouse at 240 mg/kg, po; conditions: in vivo
[5] = Fraction unbound (%) ligand in mouse serum at 10 uM by equilibrium dialysis; assay type: ADME, cell-free, Plasma
MAP kinase p38 = MAP kinase p38 (Homo sapiens, UniProt O15264+Q15759+Q16539+P53778); test: Inhibition of p38 kinase; assay type: protein assay
Summary of the method: (§1)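 Kinase panel values are IC50s reported as the mean of at least three determinations, with variability around the mean under 15%.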

[6] = Antitumor activity against human GEO cells xenografted athymic mouse at 240 mg/kg, sc QD for 21 days; assay type: functional; conditions: po, 504 h, read-out: TGI, in the assay text read “po QD” for “sc QD”
Summary of the method: (§2)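 Tumor cells were implanted subcutaneously in athymic mice and staged to about 100 mg before dosing, with drug given orally. […] Probability was assessed for median tumor weight at the end of treatment.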

NCI-N87 [7] = test: Antitumor activity against human N87 cells xenografted athymic mouse at 120 mg/kg, sc QD for 14 days; assay type: functional; conditions: NCI-N87, po, 336 h, read-out: TGI, in the assay text read “po QD” for “sc QD”; summary of the method: as §2
[8] = Plasma concentration in BALB/C mouse at 50 mg/kg, po after 4 hrs; assay type: ADME, organism-based; set-up: dose 50 mg/kg, route oral
Summary of the method: (§3)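 Single oral 50 mg/kg dose in male Balb/C mice. AUC taken over 4 h, and plasma concentration measured at 4 h.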

[9] = Antitumor activity against human GEO cells xenografted athymic mouse at 120 mg/kg, sc QD for 21 days; assay type: functional; conditions: po, 504 h, read-out: TGI, in the assay text read “po QD” for “sc QD”; summary of the method: as §2
[10] = Permeability across Caco-2 cell membrane; assay type: ADME, cell-based; conditions: human, read-out: permeability
[11] = Antitumor activity against human GEO cells xenografted athymic mouse at 30 mg/kg, sc QD for 21 days; assay type: functional; conditions: po, 504 h, read-out: TGI, in the assay text read “po QD” for “sc QD”; summary of the method: as §2
[12] = target: T1, Receptor tyrosine-protein kinase erbB-2; test: Inhibition of HER2 phosphorylation in human N87 cells; assay type: cell-based; conditions: NCI-N87
Summary of the method: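 N87 human gastric carcinoma cells, which overexpress EGFR and HER2, were exposed to a range of compound concentrations for 1 h. Cell lysates were then Western blotted with anti-phosphotyrosine and anti-HER2 antibodies to follow HER2 phosphorylation.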

[13] = Antitumor activity against human GEO cells xenografted athymic mouse at 60 mg/kg, sc QD for 21 days; assay type: functional; conditions: po, 504 h, read-out: TGI, in the assay text read “po QD” for “sc QD”; summary of the method: as §2
[14] = target: Hepatocyte growth factor receptor (Homo sapiens, UniProt P08581); test: Inhibition of Met kinase; summary of the method: as §1
[15] = target: Vascular endothelial growth factor receptor 2 (Homo sapiens, UniProt P35968); test: Inhibition of VEGFR2; summary of the method: as §1
Sequence of Vascular endothelial growth factor receptor 2 (P35968 whole entry): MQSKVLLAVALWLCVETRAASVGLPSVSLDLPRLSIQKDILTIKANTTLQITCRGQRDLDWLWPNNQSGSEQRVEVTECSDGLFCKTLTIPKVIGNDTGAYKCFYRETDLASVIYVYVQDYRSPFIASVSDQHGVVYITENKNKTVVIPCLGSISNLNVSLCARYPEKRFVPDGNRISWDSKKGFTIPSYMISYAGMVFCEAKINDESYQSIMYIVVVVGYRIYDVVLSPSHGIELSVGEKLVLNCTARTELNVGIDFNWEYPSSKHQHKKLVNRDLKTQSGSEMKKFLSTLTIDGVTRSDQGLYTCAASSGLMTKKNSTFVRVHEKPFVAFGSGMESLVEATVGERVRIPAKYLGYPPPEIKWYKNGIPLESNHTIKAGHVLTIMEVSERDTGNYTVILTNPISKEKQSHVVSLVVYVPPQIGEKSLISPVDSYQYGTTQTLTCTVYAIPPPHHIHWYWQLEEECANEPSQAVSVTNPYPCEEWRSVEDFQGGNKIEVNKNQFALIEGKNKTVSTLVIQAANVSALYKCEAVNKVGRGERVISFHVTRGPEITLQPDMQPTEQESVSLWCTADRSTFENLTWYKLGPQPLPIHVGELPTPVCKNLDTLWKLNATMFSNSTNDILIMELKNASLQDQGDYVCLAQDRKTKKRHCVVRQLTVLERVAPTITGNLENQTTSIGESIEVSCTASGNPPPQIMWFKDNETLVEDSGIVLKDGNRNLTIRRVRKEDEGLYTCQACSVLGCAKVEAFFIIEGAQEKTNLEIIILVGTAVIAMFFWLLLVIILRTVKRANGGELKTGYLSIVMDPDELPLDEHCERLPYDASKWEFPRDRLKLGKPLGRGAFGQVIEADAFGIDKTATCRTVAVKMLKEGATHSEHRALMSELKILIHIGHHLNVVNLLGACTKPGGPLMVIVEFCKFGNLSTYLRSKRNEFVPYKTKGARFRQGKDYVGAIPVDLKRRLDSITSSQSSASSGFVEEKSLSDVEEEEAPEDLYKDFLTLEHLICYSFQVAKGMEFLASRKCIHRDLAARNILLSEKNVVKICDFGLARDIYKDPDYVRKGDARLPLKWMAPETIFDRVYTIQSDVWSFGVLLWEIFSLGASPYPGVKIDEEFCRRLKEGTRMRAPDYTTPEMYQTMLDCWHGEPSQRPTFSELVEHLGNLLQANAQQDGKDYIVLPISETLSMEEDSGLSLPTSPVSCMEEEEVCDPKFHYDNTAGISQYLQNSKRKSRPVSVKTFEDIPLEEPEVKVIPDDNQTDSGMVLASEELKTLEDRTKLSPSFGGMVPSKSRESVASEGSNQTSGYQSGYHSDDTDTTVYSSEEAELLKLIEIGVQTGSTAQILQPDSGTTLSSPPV

Mus musculus [16] = test: Toxicity in mouse assessed as wieght loss at 240 mg/kg, po; conditions: in vivo
Mus musculus [17] = test: AUC in BALB/C mouse at 50 mg/kg, po after 4 hrs; assay type: ADME, organism-based, Plasma; set-up: time < 4 hr, dose 50 mg/kg, route oral; conditions: in vivo; summary of the method: as §3
NCI-N87 [18] = test: Antitumor activity against human N87 cells xenografted athymic mouse at 240 mg/kg, sc QD for 14 days; assay type: functional; conditions: NCI-N87, po, 336 h, read-out: TGI, in the assay text read “po QD” for “sc QD”; summary of the method: as §2
[19] = Inhibition of PKA; set-up: species or system Homo sapiens
Summary of the method: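 IC50 values are means of at least three determinations, with variability around the mean under 15%.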

NCI-N87 [20] = test: Antitumor activity against human N87 cells xenografted athymic mouse at 60 mg/kg, sc QD for 14 days; assay type: functional; conditions: NCI-N87, po, 336 h, read-out: TGI, in the assay text read “po QD” for “sc QD”; summary of the method: as §2
[21] = target: Tyrosine-protein kinase Lck (Homo sapiens, UniProt P06239); test: Inhibition of LCK kinase
Sequence of Tyrosine-protein kinase Lck (P06239 whole entry): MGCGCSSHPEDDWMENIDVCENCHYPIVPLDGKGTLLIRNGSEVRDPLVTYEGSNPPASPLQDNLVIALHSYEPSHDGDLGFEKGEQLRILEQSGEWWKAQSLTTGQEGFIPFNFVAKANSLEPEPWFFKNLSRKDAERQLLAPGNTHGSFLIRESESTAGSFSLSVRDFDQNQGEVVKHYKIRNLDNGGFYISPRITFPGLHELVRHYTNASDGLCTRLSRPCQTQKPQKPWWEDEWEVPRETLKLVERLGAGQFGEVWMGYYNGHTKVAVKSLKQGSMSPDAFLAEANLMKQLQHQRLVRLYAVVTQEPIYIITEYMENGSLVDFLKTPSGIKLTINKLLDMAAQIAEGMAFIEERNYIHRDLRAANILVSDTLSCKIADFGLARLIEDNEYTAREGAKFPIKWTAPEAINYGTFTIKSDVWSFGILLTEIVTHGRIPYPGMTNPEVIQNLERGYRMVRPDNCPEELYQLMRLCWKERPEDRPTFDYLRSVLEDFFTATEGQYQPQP
Summary of the method: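 IC50 is the mean of at least three determinations, with variability around the mean below 15%.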

NCI-N87 [22] = test: Antitumor activity against human N87 cells xenografted athymic mouse at 30 mg/kg, sc QD for 14 days; assay type: functional; conditions: NCI-N87, po, 336 h, read-out: TGI, in the assay text read “po QD” for “sc QD”; summary of the method: as §2

Structure (SMILES): C[C@@H](c1cccc(F)c1)n1ncc2cc(Nc3ncnn4ccc(COC[C@@H]5CNCCO5)c34)ccc21
pIC50 [2]: 6.29
pIC50 [3]: 6.40

Structure (SMILES): CN(C)CCCOCc1ccn2ncnc(Nc3ccc4c(cnn4Cc4cccc(F)c4)c3)c12
pIC50 [2]: 6.25
pIC50 [3]: 6.21
Stability (Liver): 0.12 nmol/min/mg

Structure (SMILES): Cc1ccn2ncnc(Nc3ccc4[nH]ncc4c3)c12
pIC50 [2]: < 6.00
pIC50 [3]: 6.68

Structure (SMILES): Fc1cccc(Cn2ncc3cc(Nc4ncnn5ccc(COCC6CNCCOC6)c45)ccc32)c1 (stereo not drawn)
pIC50 (NCI-N87 [1]): 5.70
pIC50 (A2780): < 5.00
pIC50 [2]: 6.85
pIC50 [3]: 6.68

Structure (SMILES): c1cncc(Cn2ncc3cc(Nc4ncnn5ccc(COC[C@@H]6CNCCO6)c45)ccc32)c1
pIC50 (NCI-N87 [1]): 6.26
pIC50 [2]: 6.39
pIC50 [3]: 6.09

Structure (SMILES): Cc1ccn2ncnc(Nc3ccc(OCc4cccc(F)c4)c(Cl)c3)c12
pIC50 [2]: 6.37
pIC50 [3]: 6.60

Structure (SMILES): Cc1ccn2ncnc(Nc3ccc4c(cnn4Cc4cccc(F)c4)c3)c12
pIC50 (NCI-N87 [1]): 6.42
pIC50 [2]: 7.06
pIC50 (HT-29): < 5.00
pIC50 [3]: 7.09
Stability (Liver): 0.14 nmol/min/mg

Structure (SMILES): COc1cn2ncnc(Nc3ccc4c(cnn4Cc4cccc(F)c4)c3)c2c1COC[C@@H]1CNCCO1
pIC50 (NCI-N87 [1]): 5.47
pIC50 [2]: 6.60
pIC50 [3]: 6.37

Structure (SMILES): COCCOCc1ccn2ncnc(Nc3ccc4c(cnn4Cc4cccc(F)c4)c3)c12
pIC50 [2]: 6.38

Structure (SMILES): COC(=O)COCc1ccn2ncnc(Nc3ccc4c(cnn4Cc4cccc(F)c4)c3)c12
pIC50 (NCI-N87 [1]): 5.77
pIC50 [2]: 6.55
pIC50 [3]: 6.34

Structure (SMILES): Fc1cccc(Cn2ncc3cc(Nc4ncnn5ccc(COC[C@H]6CCCNC6)c45)ccc32)c1
pIC50 (NCI-N87 [1]): 6.01
pIC50 (A2780): 5.13
pIC50 [2]: 6.77
pIC50 [3]: 6.72

Structure (SMILES): Cc1ccn2ncnc(Nc3ccc(F)c(Cl)c3)c12
pIC50 [2]: < 6.00

Structure (SMILES): C[C@@H](c1ccccc1)n1ncc2cc(Nc3ncnn4ccc(COC[C@@H]5CNCCO5)c34)ccc21
pIC50 (NCI-N87 [1]): 5.66
pIC50 [2]: 6.07
pIC50 [3]: 6.16

Structure (SMILES): Fc1cccc(Cn2ncc3cc(Nc4ncnn5ccc(COC[C@@H]6COCCN6)c45)ccc32)c1
pIC50 (NCI-N87 [1]): 5.52
pIC50 (A2780): < 5.00
pIC50 [2]: 6.23
pIC50 [3]: 6.19

Structure (SMILES): COCc1ccn2ncnc(Nc3ccc4c(cnn4Cc4cccc(F)c4)c3)c12
pIC50 [2]: 6.38
pIC50 [3]: 6.47
Stability (Liver): 0.24 nmol/min/mg

Structure (SMILES): Cc1ccn2ncnc(Nc3ccc4c(cnn4Cc4ccccn4)c3)c12
pIC50 [2]: 6.51
pIC50 [3]: 6.70

Structure (SMILES): Fc1cccc(COc2ccc(Nc3ncnn4ccc(COC[C@@H]5CNCCO5)c34)cc2Cl)c1
pIC50 (NCI-N87 [1]): 6.21

Structure (SMILES): c1ccc(Cn2ncc3cc(Nc4ncnn5ccc(COC[C@@H]6CNCCO6)c45)ccc32)nc1
pIC50 (NCI-N87 [1]): 6.62
pIC50 [2]: 6.42
pIC50 [3]: 6.30

Structure (SMILES): Cc1ccn2ncnc(Nc3ccc4c(cnn4Cc4cccnc4)c3)c12
pIC50 [2]: 6.60
pIC50 [3]: 5.74

Structure (SMILES): NCCOCc1ccn2ncnc(Nc3ccc4c(cnn4Cc4cccc(F)c4)c3)c12
pIC50 (NCI-N87 [1]): 5.77
pIC50 (A2780): 5.08

Continued, in another order:

pIC50 [2]: 7.39
pIC50 [3]: 7.17
Structure (SMILES): C[C@H](c1cccc(F)c1)n1ncc2cc(Nc3ncnn4ccc(COC[C@@H]5CNCCO5)c34)ccc21
pIC50 (NCI-N87 [1]): 6.89

pIC50 [2]: 6.96
pIC50 (HT-29): < 5.00
pIC50 [3]: 6.92
Structure (SMILES): OCc1ccn2ncnc(Nc3ccc4c(cnn4Cc4cccc(F)c4)c3)c12
pIC50 (NCI-N87 [1]): 5.13

pIC50 (A2780): < 5.00
pIC50 [2]: 7.74
pIC50 [3]: 7.52
Structure (SMILES): O=C(O)COCc1ccn2ncnc(Nc3ccc4c(cnn4Cc4cccc(F)c4)c3)c12
pIC50 (NCI-N87 [1]): < 5.00

pIC50 (A2780): < 5.00
pIC50 [2]: 7.22
pIC50 [3]: 7.08
Structure (SMILES): Fc1cccc(Cn2ncc3cc(Nc4ncnn5ccc(COC[C@H]6CNCCO6)c45)ccc32)c1
pIC50 (NCI-N87 [1]): 6.89

pIC50 (A2780): 5.13
pIC50 [2]: 7.22
pIC50 [3]: 7.19
Stability (Liver): 0.01 nmol/min/mg
Structure (SMILES): NCCCOCc1ccn2ncnc(Nc3ccc4c(cnn4Cc4cccc(F)c4)c3)c12
pIC50 (NCI-N87 [1]): 6.19

pIC50 [2]: 6.89
pIC50 [3]: 6.92
Structure (SMILES): C[C@H](c1ccccc1)n1ncc2cc(Nc3ncnn4ccc(COC[C@@H]5CNCCO5)c34)ccc21
pIC50 (NCI-N87 [1]): 6.18

pIC50 [2]: 6.89
pIC50 [3]: 6.80
Structure (SMILES): NCCCCOCc1ccn2ncnc(Nc3ccc4c(cnn4Cc4cccc(F)c4)c3)c12

pIC50 (A2780): 5.31
pIC50 [2]: 6.92
pIC50 [3]: 6.89
Structure (SMILES): Fc1cccc(Cn2ncc3cc(Nc4ncnn5ccc(COCC6CCNCC6)c45)ccc32)c1
pIC50 (NCI-N87 [1]): 6.14

pIC50 (A2780): < 5.00
pIC50 [2]: 6.96
pIC50 [3]: 6.85
Structure (SMILES): NC(=O)COCc1ccn2ncnc(Nc3ccc4c(cnn4Cc4cccc(F)c4)c3)c12
pIC50 (NCI-N87 [1]): 5.77

pIC50 [2]: 6.96
pIC50 [3]: 7.07
Structure (SMILES): Cc1ccn2ncnc(Nc3ccc4c(cnn4Cc4ccccc4)c3)c12

pIC50 (A2780): 5.22
pIC50 [2]: 7.15
pIC50 [3]: 7.14
Stability (Liver): 0.02 nmol/min/mg
Structure (SMILES): Fc1cccc(Cn2ncc3cc(Nc4ncnn5ccc(COC6CCNCC6)c45)ccc32)c1
pIC50 (NCI-N87 [1]): 6.48

fraction unbound at 10 µM [5]: 0.026
IC50 (MAP kinase p38): > 50000 nM
concentration at 4 h [8]: 5.8 µM
Papp [10]: 6.4 ×10⁻⁶ cm/s
Activity [12]: Dose-dependent effect
pIC50 (A2780): 5.06
pIC50 [2]: 7.26
pIC50 [14]: 5.19
pIC50 [15]: < 5.00
pIC50 [3]: 7.21
Stability (Liver): 0.07 nmol/min/mg
AUC (Mus musculus [17]): 29 µM·h
pIC50 [19]: < 4.30
pIC50 [21]: < 5.30
Structure (SMILES): Fc1cccc(Cn2ncc3cc(Nc4ncnn5ccc(COC[C@@H]6CNCCO6)c45)ccc32)c1
Activity (Mus musculus [4]): Non-toxic
inhibition in vivo at 240 mg/kg [6]: 91%
inhibition in vivo at 120 mg/kg (NCI-N87 [7]): 70%
inhibition in vivo at 120 mg/kg [9]: 71%
pIC50 (NCI-N87 [1]): 7.08
inhibition in vivo at 30 mg/kg [11]: 21%
inhibition in vivo at 60 mg/kg [13]: 55%
Activity (Mus musculus [16]): Non-toxic
inhibition in vivo at 240 mg/kg (NCI-N87 [18]): 111%
inhibition in vivo at 60 mg/kg (NCI-N87 [20]): 51%
inhibition in vivo at 30 mg/kg (NCI-N87 [22]): 28%
